Assay outcomes from PubChem.
HCV NS3 hel inh = inhibitors of HCV NS3 helicase, primary screen, biochemical, Cy5 molecular beacon fluorescence; 290,000 compounds, 0.56% hits; Hepatitis C virus NS3 helicase; inhibition, % at 10.9 µM; NS3 helicase DNA unwinding;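 active = inhibition above the mean of all tested compounds plus 3 SD, set per campaign, cut at about 35% in these data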
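Assay system – hepatitis C virus NS3 helicase domain fragment enzyme · Buffer or medium – MOPS pH 6.5, MgCl2, DTT, Tween20, BSA · Reagent – Cy5/quencher beacon DNA duplex and ATP to start · Compound – single 10.9 µM dose · Timing – 1 h at 25 °C · Technique – Cy5 beacon fluorescence read at start and 1 h · Measure – % inhibition of unwinding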
p97 ATPase inh = inhibitors of human p97 ATPase, primary screen, biochemical | inhibition, % at 8 µM | recombinant p97 ATPase, Kinase-Glo ATP luminescence, 3 h | Transitional endoplasmic reticulum ATPase (Homo sapiens), P55072 | 220,000 compounds, 0.42% hits | AID 1481, 2009; in the data active = inhibition above about 15%
Target sequence (P55072 whole entry, looked up): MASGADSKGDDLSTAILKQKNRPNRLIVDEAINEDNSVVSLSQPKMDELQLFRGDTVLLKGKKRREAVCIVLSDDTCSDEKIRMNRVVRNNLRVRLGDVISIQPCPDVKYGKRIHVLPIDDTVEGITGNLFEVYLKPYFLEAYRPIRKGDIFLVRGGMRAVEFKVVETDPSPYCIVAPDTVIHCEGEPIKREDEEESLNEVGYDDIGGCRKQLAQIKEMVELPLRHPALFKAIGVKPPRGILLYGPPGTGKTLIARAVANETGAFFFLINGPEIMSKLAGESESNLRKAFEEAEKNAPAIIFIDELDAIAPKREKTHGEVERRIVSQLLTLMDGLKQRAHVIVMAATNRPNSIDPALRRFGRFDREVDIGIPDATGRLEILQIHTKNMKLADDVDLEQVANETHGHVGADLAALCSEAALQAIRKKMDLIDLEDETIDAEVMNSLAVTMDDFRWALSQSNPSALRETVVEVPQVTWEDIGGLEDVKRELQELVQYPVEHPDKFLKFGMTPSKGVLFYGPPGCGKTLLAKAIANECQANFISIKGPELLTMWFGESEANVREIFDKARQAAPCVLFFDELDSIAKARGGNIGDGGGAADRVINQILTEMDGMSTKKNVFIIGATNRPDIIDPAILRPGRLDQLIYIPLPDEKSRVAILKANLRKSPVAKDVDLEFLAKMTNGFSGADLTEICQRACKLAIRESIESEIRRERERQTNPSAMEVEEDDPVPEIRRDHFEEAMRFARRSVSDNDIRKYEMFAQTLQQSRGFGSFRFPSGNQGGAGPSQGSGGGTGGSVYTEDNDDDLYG
CHOP inh = inhibitors of CHOP promoter induction, primary screen, cell-based, unfolded protein response, luciferase reporter; 220,000 compounds, 3.8% hits; inhibition, % at 10 µM; CHO-K1 CHOP-promoter luciferase, tunicamycin-induced, 15-18 h;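 active = compounds that reduced the stress-induced luciferase reporter signal by more than about 70% of percent inhibition, limit read from the data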
UPR XBP1 act = activators of adaptive XBP1 UPR arm, primary screen, cell-based, CHO-XBP1 luciferase reporter, luminescence, uHTS; IRE1-XBP1 UPR activation; percent of tunicamycin response, DMSO as zero; activation, % at 20 µM; 330,000 compounds, 0.33% hits;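 active = versus positive control, 20 µM dose yields 30% or more activation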
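Material: CHO cell line with stable XBP1 luciferase reporter; buffer or medium: F12 medium containing 10% fetal bovine serum; compound: single point, 20 µM final compound, 1% DMSO; incubation: 6 h treatment, 37 °C; measured by: glow luminescence from Steady-Glo reagent; evaluation: activation, % of tunicamycin; control set: tunicamycin high, DMSO low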
UPR CHOP act = activators of apoptotic CHOP UPR arm, primary screen, cell-based, CHO-CHOP luciferase reporter, luminescence, uHTS | UPR activation; percent of tunicamycin response over DMSO baseline | activation, % at 10 µM | 330,000 compounds, 0.34% hits;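 active = at 10 µM dose, activation of 40% or more, normalized to positive control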
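assay system = CHO CHOP reporter cells | amount = 500 CHO-CHOP cells per well | buffer or medium = F12 with 10% FBS | incubation = 16-18 h cell attachment, then 6 h compound exposure, 37 °C | detection = luminescence read with Steady-Glo | read-out = percent activation relative to tunicamycin control | controls = tunicamycin high control, DMSO low control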
M18AAP inhibitor = PfM18AAP inhibitors, malaria aminopeptidase, primary screen, biochemical, QFRET, recombinant enzyme; H-Glu-NHMec fluorogenic cleavage; AID 1822, 2009; inhibition, % at 7.35 µM; 290,000 compounds, 1.2% hits;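 active = inhibition above the campaign mean inhibition over all tested compounds plus 3 SD, cut at about 28% in these data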
NS3 helicase cf = HCV NS3 helicase inhibitors, retest, confirmation, biochemical, Cy5 molecular beacon fluorescence, triplicate. shares compounds with HCV NS3 hel inh. NS3 helicase DNA unwinding. inhibition, % at 10.9 µM. 1,600 compounds, 31% hits;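 active = inhibition above the mean of all tested compounds plus 3 SD, cutoff set per campaign, cut at about 36% in these data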
FID counter trip = compounds displacing fluorescent DNA intercalator, artefact control for HCV NS3 helicase inhibitor project, biochemical, FID fluorescence, triplicate. AID 1945, 2009. inhibition, % at 7.9 µM. DNA fluorescent intercalator displacement. shares compounds with HCV NS3 hel inh. 1,600 compounds, 4% hits; in the data active = inhibition above about 37%;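 note: higher means more displacement of ethidium bromide from the DNA hairpin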
DNA FID DR = compounds displacing fluorescent intercalator from DNA, dose response, counter-screen for HCV NS3 helicase inhibitor project, biochemical, fluorescence | 120 tested, under 10 active | fluorescent intercalator displacement from DNA | IC50, µM | AID 2172, 2009 | shares compounds with HCV NS3 hel inh; call rule not given here
Hits are given with their value; - = inactive; . = no result given. This is a sample that favours compounds with a hit; in the whole collection about 4.5% have one here.

SMILES	HCV NS3 hel inh	p97 ATPase inh	CHOP inh	UPR XBP1 act	UPR CHOP act	M18AAP inhibitor	NS3 helicase cf	FID counter trip	others
O=C(c1ccc([N+](=O)[O-])cc1)N1CCC(Cc2ccccc2)CC1	-	-	-	-	-	-	.	.
CCOC(=O)C1=C(C)N=C2SC(C(=O)OC)=CC(=O)N2C1c1cccc(OC)c1 (configuration not stated)	-	-	-	-	-	-	.	.
CCc1nnc(NS(=O)(=O)c2ccc(N/C=C\C(=O)c3cccc4ccccc34)cc2)s1	55	-	-	-	-	-	-	-
O=C1CC(=O)N(c2ccccc2)N1c1ccccc1	38.4	-	-	-	-	-	-	-
C(=C\c1ccccc1)/C=N/Nc1ccc2nncn2n1	44	-	-	-	-	-	-	-
COC(=O)[C@@]1(C)[C@H]2C(=O)N(C)C(=O)[C@H]2[C@H]2CN=C(SC)N21	.	.	.	-	-	.	.	.
Cc1ccc(-c2cc(-c3ccco3)c(C#N)c(=O)[nH]2)cc1	42	-	-	-	-	-	-	-
CCOc1ccccc1NC(=O)CCC(=O)Nc1ccccc1OCC	-	-	-	-	-	-	.	.
CNC(=O)c1cc(C(=O)c2ccc(Cl)cc2)c[nH]1	-	.	.	-	-	-	.	.
N/C(=N\c1nc(C(F)(F)F)cc(=O)[nH]1)Nc1ccc(Cl)cc1	-	-	-	-	-	-	.	.
COc1ccc(CC(=O)Nc2cc(=O)n(C)c(=O)n2C)cc1	55.6	-	-	-	-	-	-	-
CCOC(=O)c1ccc(N=Cc2c(O)c3ccccc3oc2=O)cc1	41	.	.	-	-	-	-	-
Cc1cc(N2C(=O)C(=O)/C(=C(/O)c3ccc(F)cc3)C2c2cccc(Br)c2)no1 (configuration not stated)	38	-	-	-	-	-	64	-
CCN(CC)C(=O)c1[nH]cnc1C(=O)Nc1ccc(C)cc1	.	.	.	-	-	.	.	.
Cc1ccc(N2C(=O)CN(Cc3ccccc3)C2=S)cc1C	-	.	.	-	-	-	.	.
NS(=O)(=O)c1ccc(N2C(=O)C(=O)/C(=C(/O)c3ccccc3)C2c2ccc(Cl)cc2)cc1 (configuration not stated)	41	-	-	-	-	-	-	-
CCc1ccc(C2CC(=O)N3CN(c4ccccc4)CSC3=C2C#N)cc1 (configuration not stated)	44.1	-	-	-	-	-	-	-
CC(=O)OCC1=C(C(=O)O)N2C(=O)C(NC(=O)c3ccc(COc4c(C)cccc4Cl)o3)C2SC1 (configuration not stated)	38	-	-	-	-	-	46	-
CCOc1ccc(-n2ccc(=O)c(C(=O)Nc3ccc(S(=O)(=O)Nc4nccs4)cc3)n2)cc1	37	.	.	-	-	-	-	-
O=C(O)c1ccc(N/N=C/c2ccc(C(F)(F)F)cc2)cc1	37	-	-	-	-	-	56	-
CCCOc1ccc(-c2nc(SCc3ccccc3)[nH]c(=O)c2C#N)cc1OC	36	.	.	-	-	-	91	-	DNA FID DR=-
O=C(COc1ccccc1)Nc1nnc(-c2ccc(F)cc2)o1	60	.	.	-	-	-	-	-
Cc1ccc(-c2nn(-c3ccccc3)cc2/C=C2\SC(=S)N(CC(=O)O)C2=O)cc1	47	-	-	-	-	-	61	46
CC1CCCN(C(=O)CCS(=O)(=O)c2ccc3c(c2)NC(=O)C(C)S3)C1 (configuration not stated)	44	.	.	-	-	-	-	-
O=C(O)c1cccc(S(=O)(=O)N2CCCC(c3nc4c(nnn4Cc4ccc(F)cc4)c(=O)[nH]3)C2)c1 (configuration not stated)	40	.	.	-	-	-	-	-
SMILES	HCV NS3 hel inh	p97 ATPase inh	CHOP inh	UPR XBP1 act	UPR CHOP act	M18AAP inhibitor	NS3 helicase cf	FID counter trip	others
C/C=C/C(O)c1ccc2ccccc2c1 (configuration not stated)	41.0	.	.	-	-	-	-	-
Cc1ccc(-n2cccc2/C=C2\C(=N)N3N=C(c4ccco4)SC3=NC2=O)cc1	42	-	-	-	-	-	85	-	DNA FID DR=-
COc1cccc(-c2c(C(=O)N/N=C/c3sccc3C)nnn2-c2nonc2N)c1	-	.	.	-	-	-	.	.
CC(CCc1ccccc1)NC(=O)C1CCC1 (configuration not stated)	.	.	.	-	-	.	.	.
Cc1cc(/C=C2\C(=N)N3N=C(C(C)C)SC3=NC2=O)c(C)n1-c1ccccc1	51.4	-	-	-	-	-	-	-
Cc1ccc(-c2nnc(NCc3nc4ccccc4[nH]3)c3ccccc23)cc1S(=O)(=O)N(C)C	-	-	-	-	-	-	.	.
Cc1ccc(S(=O)(=O)NC(=O)c2cc(C)n(CCCN3CCOCC3)c2C)cc1	-	-	-	-	-	-	.	.
O=C(Nc1ccc(Oc2ccc(Cl)cc2)c(Cl)c1)c1cc(I)cc(I)c1O	46.8	.	.	-	-	-	84.2	-
O=C(COc1ccc2c3c(c(=O)oc2c1)CCCC3)N1C[C@H]2C[C@@H](C1)c1cccc(=O)n1C2	46	.	.	-	-	-	-	-
CC[C@@H]1C/C=C\Cc2ccccc2[C@H](C(=O)C[C@@H](O)CC(C)=O)OC1=O	.	.	.	-	-	.	.	.
COc1cc([N+](=O)[O-])cc(/C=N/NC(=O)C(C)Nc2cccc3ccccc23)c1O (configuration not stated)	37	-	-	-	-	-	39	-
CN1CCCN=C1/C=C/c1cccs1	-	.	.	-	-	-	.	.
CSCCC(NC(=O)c1cncc(Br)c1)C(=O)O (configuration not stated)	40	-	-	-	-	-	-	-
COc1ccc(S(=O)(=O)NCc2ccc(C(=O)N3CCc4ccccc4C3)cc2)cc1	-	-	-	-	-	-	.	.
CN1CCN(CC(=O)Nc2nc(-c3ccccc3)cs2)CC1	-	-	-	-	-	-	.	.
CCn1nnc(NC(=O)c2cccc(-c3cc4ccccc4oc3=O)c2)n1	-	-	-	-	-	-	.	.
O=C(O)C(c1ccccc1)N1C(=O)/C(=C\c2ccc(-c3ccccc3Cl)o2)SC1=S (configuration not stated)	59	.	.	-	-	-	83	57
CCOc1ccc(/C=C2/SC(=S)N(n3c(C)ccc3C)C2=O)cc1	-	-	-	-	-	-	.	.
